According to ChEMBL document CHEMBL4689842, “EUbOPEN Chemogenomics Library wave 1” (2021):
Several values for one entry are separate records, joined by “and”; a condition that tells them apart may be missing. Equal entries are not always repeated.

Tested on: HEK-293T
Test: Multiplex assay against HEK293T;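 on Population Tubulin-Different-Phenotype (%): share of the cells with healthy nuclei that show this phenotype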
Assay type: toxicity, cell-based
Conditions: human
Outline: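 Hoechst33342, BioTracker Green Microtubule Cytoskeleton Dye, MitoTracker Red and Annexin V Alexa Fluor 680 were added to live cells at seeding, and imaging on a CQ1 microscope at 37°C and 5% CO2 followed compound addition. Gating by CellPathfinder machine learning separated cells into Hoechst high-intensity objects or normal cells, then normal cells into healthy, pyknosed or fragmented nuclei, then pyknosed cells into mitotic or apoptotic. Per cents of healthy-nucleus cells are reported for the tubulin, mitochondrial-mass and membrane-permeability phenotypes.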

[1] = 12 h, 1 µM, compound concentration 1 uM, replicate 1
[2] = 12 h, 1 µM, compound concentration 1 uM, replicate 2
[3] = 12 h, 10 µM, compound concentration 10 uM, replicate 1
[4] = 12 h, 10 µM, compound concentration 10 uM, replicate 2
[5] = 24 h, 1 µM, compound concentration 1 uM, replicate 1
[6] = 24 h, 1 µM, compound concentration 1 uM, replicate 2
[7] = 24 h, 10 µM, compound concentration 10 uM, replicate 1
[8] = 24 h, 10 µM, compound concentration 10 uM, replicate 2
[9] = 48 h, 10 µM, compound concentration 10 uM, replicate 1
[10] = 48 h, 10 µM, compound concentration 10 uM, replicate 2

## CNC(=O)c1ccc(Nc2nc(OC3CCCC3)c3c(-c4ccc5nc(C)oc5c4)c[nH]c3n2)c(OC)c1
[1]
  Population Apoptotic (%): 36%
  Population Fragmented Nuclei (%): 20%
  Population Healthy Nuclei (%): 22%
  Population Hoechst High Intensity Objects (%): 22%
  Population Membrane Permeable-Phenotype (%): 19%
  Population Mitochondria Different-Phenotype (%): 28%
  Population Mitotic Cells (%): 63%
  Population Normal (%): 77%
  Population Pyknosed Nuclei (%): 57%
  Population Tubulin-Different-Phenotype (%): 76%
  Total Cell Count: 469
[2]
  Population Apoptotic (%): 37%
  Population Fragmented Nuclei (%): 2%
  Population Healthy Nuclei (%): 77%
  Population Hoechst High Intensity Objects (%): 4%
  Population Membrane Permeable-Phenotype (%): 18%
  Population Mitochondria Different-Phenotype (%): 47%
  Population Mitotic Cells (%): 62%
  Population Normal (%): 95%
  Population Pyknosed Nuclei (%): 19%
  Population Tubulin-Different-Phenotype (%): 94%
  Total Cell Count: 712
[3]
  Population Apoptotic (%): 26%
  Population Fragmented Nuclei (%): 19%
  Population Healthy Nuclei (%): 50%
  Population Hoechst High Intensity Objects (%): 20%
  Population Membrane Permeable-Phenotype (%): 22%
  Population Mitochondria Different-Phenotype (%): 13%
  Population Mitotic Cells (%): 73%
  Population Normal (%): 79%
  Population Pyknosed Nuclei (%): 30%
  Population Tubulin-Different-Phenotype (%): 58%
  Total Cell Count: 532
[4]
  Population Apoptotic (%): 14%
  Population Fragmented Nuclei (%): 3%
  Population Healthy Nuclei (%): 91%
  Population Hoechst High Intensity Objects (%): 5%
  Population Membrane Permeable-Phenotype (%): 13%
  Population Mitochondria Different-Phenotype (%): 27%
  Population Mitotic Cells (%): 85%
  Population Normal (%): 94%
  Population Pyknosed Nuclei (%): 4%
  Population Tubulin-Different-Phenotype (%): 83%
  Total Cell Count: 1205
[5]
  Population Apoptotic (%): 61%
  Population Fragmented Nuclei (%): 28%
  Population Healthy Nuclei (%): 13%
  Population Hoechst High Intensity Objects (%): 25%
  Population Membrane Permeable-Phenotype (%): 10%
  Population Mitochondria Different-Phenotype (%): 54%
  Population Mitotic Cells (%): 38%
  Population Normal (%): 74%
  Population Pyknosed Nuclei (%): 57%
  Population Tubulin-Different-Phenotype (%): 58%
  Total Cell Count: 472
[6]
  Population Apoptotic (%): 43%
  Population Fragmented Nuclei (%): 3%
  Population Healthy Nuclei (%): 80%
  Population Hoechst High Intensity Objects (%): 9%
  Population Membrane Permeable-Phenotype (%): 5%
  Population Mitochondria Different-Phenotype (%): 66%
  Population Mitotic Cells (%): 56%
  Population Normal (%): 90%
  Population Pyknosed Nuclei (%): 15%
  Population Tubulin-Different-Phenotype (%): 78%
  Total Cell Count: 721
[7]
  Population Apoptotic (%): 24%
  Population Fragmented Nuclei (%): 20%
  Population Healthy Nuclei (%): 62%
  Population Hoechst High Intensity Objects (%): 15%
  Population Membrane Permeable-Phenotype (%): 23%
  Population Mitochondria Different-Phenotype (%): 15%
  Population Mitotic Cells (%): 75%
  Population Normal (%): 84%
  Population Pyknosed Nuclei (%): 17%
  Population Tubulin-Different-Phenotype (%): 81%
  Total Cell Count: 481
[8]
  Population Apoptotic (%): 11%
  Population Fragmented Nuclei (%): 10%
  Population Healthy Nuclei (%): 86%
  Population Hoechst High Intensity Objects (%): 5%
  Population Membrane Permeable-Phenotype (%): 17%
  Population Mitochondria Different-Phenotype (%): 11%
  Population Mitotic Cells (%): 88%
  Population Normal (%): 94%
  Population Pyknosed Nuclei (%): 2%
  Population Tubulin-Different-Phenotype (%): 87%
  Total Cell Count: 1423

## CN1CCN(C(=O)C(C)(C)c2ccc(C(=O)Nc3cn4cc(-c5ccncc5)ccc4n3)cc2)CC1 [T3-CLK]
[3]
  Population Hoechst High Intensity Objects (%): 16% and 14% and 10%
  Population Membrane Permeable-Phenotype (%): 6% and 17%
  Population Normal (%): 83% and 85% and 89%
  Population Pyknosed Nuclei (%): 24% and 27%
[4]
  Population Fragmented Nuclei (%): 4% and 3% and 6%
  Population Hoechst High Intensity Objects (%): 7% and 4%
  Population Membrane Permeable-Phenotype (%): 10% and 5%
  Population Mitotic Cells (%): 49% and 79% and 91%
  Population Normal (%): 92% and 95%
  Population Tubulin-Different-Phenotype (%): 89% and 85% and 39%
[7]
  Population Fragmented Nuclei (%): 15% and 17% and 6%
  Population Hoechst High Intensity Objects (%): 18% and 17% and 6%
  Population Membrane Permeable-Phenotype (%): 9% and 11% and 13%
  Population Normal (%): 81% and 82% and 93%
  Population Tubulin-Different-Phenotype (%): 100% and 76% and 34%
[8]
  Population Fragmented Nuclei (%): 4% and 7%
  Population Membrane Permeable-Phenotype (%): 14% and 16% and 8%
  Population Normal (%): 91% and 97% and 94%
  Population Tubulin-Different-Phenotype (%): 91% and 70% and 94%
[9]
  Population Apoptotic (%): 92%
  Population Fragmented Nuclei (%): 19%
  Population Healthy Nuclei (%): 10%
  Population Hoechst High Intensity Objects (%): 18%
  Population Membrane Permeable-Phenotype (%): 0%
  Population Mitochondria Different-Phenotype (%): 94%
  Population Mitotic Cells (%): 7%
  Population Normal (%): 81%
  Population Pyknosed Nuclei (%): 70%
  Population Tubulin-Different-Phenotype (%): 77%
  Total Cell Count: 216
[10]
  Population Apoptotic (%): 91%
  Population Fragmented Nuclei (%): 7%
  Population Healthy Nuclei (%): 17%
  Population Hoechst High Intensity Objects (%): 4%
  Population Membrane Permeable-Phenotype (%): 12%
  Population Mitochondria Different-Phenotype (%): 79%
  Population Mitotic Cells (%): 8%
  Population Normal (%): 95%
  Population Pyknosed Nuclei (%): 75%
  Population Tubulin-Different-Phenotype (%): 87%
  Total Cell Count: 142
